Measurements taken from ChEMBL document CHEMBL3352380, “Development of benzo[d]oxazol-2(3H)-ones derivatives as novel inhibitors of Mycobacterium tuberculosis InhA” (Bioorg Med Chem, 2014).
≈ marks a conversion by molar mass, not a printed value.

What was measured:
[1] = tested on: Mycobacterium tuberculosis; assay: Antimicrobial activity against Mycobacterium tuberculosis H37Rv ATCC 27294 after 28 days by two-fold agar dilution method in presence of verapamil; assay type: functional; conditions: H37Rv ATCC 27294, 672 h
Summary of the method: (§1)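 Two-fold serial dilutions in Middlebrook 7H11 agar with OADC supplement, final 50 to 0.78 µg/mL. Inoculum from fresh 7H11/OADC slants, adjusted to 1 mg/mL wet weight in 0.05% Tween 80 saline and diluted 10^-2 (~10^7 cfu/mL), spotted onto drug-containing agar tubes. Incubated at 37 °C; MIC is the lowest concentration inhibiting growth, read at 28 days.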

[2] = tested on: Mycobacterium tuberculosis; assay: Antimicrobial activity against Mycobacterium tuberculosis H37Rv ATCC 27294 after 28 days by two-fold agar dilution method; assay type: functional; conditions: H37Rv ATCC 27294, 672 h; summary of the method: as §1
[3] = Cytotoxicity against mouse RAW264.7 cells at 100 uM after 72 hrs by MTT assay; assay type: cell-based; conditions: read-out: INH
Summary of the method: (§2)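 RAW 264.7 macrophages exposed to compound for 72 h. Viability read as MTT conversion to formazan with a non-radioactive cell proliferation kit, reported as percentage growth inhibition.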

[4] = Cytotoxicity against mouse RAW264.7 cells at 50 uM after 72 hrs by MTT assay; assay type: cell-based; conditions: read-out: INH; summary of the method: as §2
[5] = tested on: Mycobacterium tuberculosis; assay: Antimicrobial activity against Mycobacterium tuberculosis H37Rv ATCC 27294 after 28 days by two-fold agar dilution method in presence of piperine; assay type: functional; conditions: H37Rv ATCC 27294, 672 h; summary of the method: as §1
[6] = molecular target: T1, Enoyl-[acyl-carrier-protein] reductase [NADH] (Mycobacterium tuberculosis) (UniProt P9WGR1); assay: Inhibition of Mycobacterium tuberculosis recombinant His6-tagged InhA expressed in Escherichia coli BL21(DE3) using 2-trans-decenoyl-CoA as substrate at 10 uM incubated for 2 hrs prior to substrate addition by spectrophotometry
T1 sequence (whole entry): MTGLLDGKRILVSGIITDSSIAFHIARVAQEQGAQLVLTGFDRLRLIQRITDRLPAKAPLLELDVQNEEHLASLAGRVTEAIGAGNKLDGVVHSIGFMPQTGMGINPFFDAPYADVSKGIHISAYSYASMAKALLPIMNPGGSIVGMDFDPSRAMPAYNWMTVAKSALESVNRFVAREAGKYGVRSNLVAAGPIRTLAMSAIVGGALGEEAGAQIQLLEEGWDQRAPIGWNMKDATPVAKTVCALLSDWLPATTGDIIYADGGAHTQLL
Summary of the method: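 His6-InhA expressed in E. coli BL21(DE3) with 0.1 mM IPTG at 18 °C and purified on Ni-NTA. 70 nM enzyme pre-incubated 2 h with inhibitor at 10 µM in 30 mM PIPES, 150 mM NaCl, pH 6.8, 0.5% DMSO, 25 °C. Reaction started with DD-CoA plus NADH and followed at 340 nm. Initial velocity compared with a no-ligand control; triplicate.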

[7] = molecular target: T2, Enoyl-[acyl-carrier-protein] reductase [NADH] (Mycobacterium tuberculosis, UniProt P9WGR1); assay: Inhibition of Mycobacterium tuberculosis recombinant His6-tagged InhA expressed in Escherichia coli BL21(DE3) using 2-trans-decenoyl-CoA as substrate incubated for 2 hrs prior to substrate addition by spectrophotometry
T2 sequence (P9WGR1 whole entry): T1 sequence (whole entry)

[8] = molecular target: T1, Enoyl-[acyl-carrier-protein] reductase [NADH] (Mycobacterium tuberculosis)

| Compound | MIC [1] [µM] | MIC [2] [µM] | cytotoxicity at 72 h, 100 µM [3] [%] | cytotoxicity at 72 h, 50 µM [4] [%] | MIC [5] [µM] | inhibition [6] [%] | IC50 [7] [µM] | Tm [8] [°C] |
| --- | --- | --- | --- | --- | --- | --- | --- | --- |
| O=C(Cn1c(=O)oc2ccccc21)Nc1ccccc1 | 23.3 | 46.6 (≈ 12.5 µg/mL) | 39.8 | 35.1 | 23.3 | 32.4 | – | – |
| O=C(Cn1c(=O)oc2cc([N+](=O)[O-])ccc21)Nc1ccccn1 | 19.9 | 39.8 (≈ 12.5 µg/mL) | 47.3 | 38.6 | 9.94 | 15.6 | – | – |
| O=C(Cn1c(=O)oc2cc(Cl)ccc21)NCc1cccs1 | 9.64 | 38.7 (≈ 12.5 µg/mL) | 53.6 | 20.3 | 9.64 | 45.6 | – | – |
| O=C(Cn1c(=O)oc2ccccc21)Nc1cccc(Cl)c1 | – | – | – | – | – | 17 | > 25 | – |
| O=C(Cn1c(=O)oc2ccccc21)NCc1ccccn1 | 22.1 | 88.2 (≈ 25 µg/mL) | 38.7 | 37.3 | 44.1 | 42.2 | – | – |
| O=C(Cn1c(=O)oc2cc([N+](=O)[O-])ccc21)Nc1ncc([N+](=O)[O-])s1 | 8.55 | 17.1 (≈ 6.25 µg/mL) | 43.8 | 20.2 | 8.55 | 82.4 | 5.12 | 1.9 |
| O=C(Cn1c(=O)oc2ccccc21)Nc1nc2ccc([N+](=O)[O-])cc2s1 | 8.43 | 33.8 (≈ 12.5 µg/mL) | 19.2 | 12.4 | 4.21 | 45.1 | – | – |
| O=C(Cn1c(=O)oc2ccccc21)Nc1cc(C(F)(F)F)ccc1Cl | 33.7 | 67.4 (≈ 25 µg/mL) | 15.4 | 12.3 | 16.9 | 26.8 | – | – |
| O=C(Cn1c(=O)oc2ccccc21)Nc1cc(Cl)ccc1Cl | – | – | – | – | – | 19.5 | 22.1 | – |
| O=C(Cn1c(=O)oc2ccccc21)Nc1ccc(Cl)c(Cl)c1 | – | – | – | – | – | 16.5 | > 25 | – |
| O=C(Cn1c(=O)oc2cc([N+](=O)[O-])ccc21)NCc1ccccn1 | 38.1 | 76.2 (≈ 25 µg/mL) | 33.4 | 21.8 | 9.51 | 68.1 | 8.23 | – |
| O=C(Cn1c(=O)oc2cc(Cl)ccc21)Nc1cc(C(F)(F)F)ccc1Cl | 15.4 | 61.7 (≈ 25 µg/mL) | 12.1 | 1.61 | 15.4 | 40.1 | – | – |
| NNC(=O)c1ccncc1 [ISONIAZID] | – | 0.72 (≈ 0.0987 µg/mL) | – | – | – | – | – | – |
| O=C(Cn1c(=O)oc2cc(Cl)ccc21)Nc1ccccn1 | 10.3 | 82.3 (≈ 25 µg/mL) | 43.7 | 33 | 10.3 | 51.6 | – | – |
| O=C(Cn1c(=O)oc2cc([N+](=O)[O-])ccc21)Nc1cc(C(F)(F)F)ccc1Cl | 15 | 60.1 (≈ 25 µg/mL) | 31.6 | 12.8 | 30.1 | 32.2 | – | – |
| CO[C@H]1/C=C/O[C@@]2(C)Oc3c(C)c(O)c4c(O)c(c(/C=N/N5CCN(C)CC5)c(O)c4c3C2=O)NC(=O)/C(C)=C\C=C\[C@H](C)[C@H](O)[C@@H](C)[C@@H](O)[C@@H](C)[C@H](OC(C)=O)[C@@H]1C [RIFAMPIN] | – | 0.15 (≈ 0.123 µg/mL) | – | – | – | – | – | – |
| CC1COc2c(N3CCN(C)CC3)c(F)cc3c(=O)c(C(=O)O)cn1c23 (stereo not drawn) [OFLOXACIN] | – | 2.16 (≈ 0.781 µg/mL) | – | – | – | – | – | – |

| Compound | MIC [1] [µM] | MIC [2] [µM] | cytotoxicity at 72 h, 100 µM [3] [%] | cytotoxicity at 72 h, 50 µM [4] [%] | MIC [5] [µM] | inhibition [6] [%] | IC50 [7] [µM] | Tm [8] [°C] |
| --- | --- | --- | --- | --- | --- | --- | --- | --- |
| O=C(Cn1c(=O)oc2ccccc21)NCc1cccs1 | 10.8 | 21.7 (≈ 6.25 µg/mL) | 49.1 | 23.4 | 5.41 | 26.1 | – | – |
| O=C(Cn1c(=O)oc2cc([N+](=O)[O-])ccc21)Nc1nc2ccccc2s1 | 33.8 | 33.8 (≈ 12.5 µg/mL) | 56.1 | 22.7 | 33.8 | 60.8 | 7.62 | – |
| O=C(Cn1c(=O)oc2ccccc21)Nc1ccccn1 | 4.64 | 46.4 (≈ 12.5 µg/mL) | 28.4 | 20.2 | 9.28 | 26.1 | – | – |
| CC[C@@H](CO)NCCN[C@@H](CC)CO [ETHAMBUTOL] | – | 7.64 (≈ 1.56 µg/mL) | – | – | – | – | – | – |
| O=C(Cn1c(=O)oc2cc([N+](=O)[O-])ccc21)Nc1ccccc1 | 19.9 | 79.8 (≈ 25 µg/mL) | 26.4 | 18 | 9.97 | 46.1 | – | – |
| O=C(Cn1c(=O)oc2cc([N+](=O)[O-])ccc21)NCc1cccs1 | 18.8 | 18.8 (≈ 6.25 µg/mL) | 41 | 36.5 | 18.8 | 35.7 | – | – |
| O=C(Cn1c(=O)oc2ccccc21)Nc1nc2ccccc2s1 | 9.6 | 19.2 (≈ 6.25 µg/mL) | 59.6 | 43.5 | 9.6 | 42.1 | – | – |
| O=C(Cn1c(=O)oc2ccccc21)Nc1ncc([N+](=O)[O-])s1 | 39 | 78 (≈ 25 µg/mL) | 44.6 | 25 | 19.5 | 48.1 | – | – |
| O=C(Cn1c(=O)oc2cc(Cl)ccc21)Nc1ncc([N+](=O)[O-])s1 | 8.81 | 17.6 (≈ 6.25 µg/mL) | 50.6 | 14.3 | 17.6 | 72.6 | 6.82 | – |
| O=C(Cn1c(=O)oc2cc(Cl)ccc21)Nc1ccccc1 | 20.6 | 82.6 (≈ 25 µg/mL) | 20.2 | 15.8 | 41.3 | 28.2 | – | – |
| O=C(Cn1c(=O)oc2cc([N+](=O)[O-])ccc21)NCc1ccco1 | 39.4 | 78.8 (≈ 25 µg/mL) | 60.1 | 26.8 | 39.4 | 36.9 | – | – |
| O=C(Cn1c(=O)oc2cc([N+](=O)[O-])ccc21)Nc1nc2ccc([N+](=O)[O-])cc2s1 | 3.75 | 15 (≈ 6.25 µg/mL) | 39 | 14.8 | 3.75 | 51.7 | – | – |
| O=C(Cn1c(=O)oc2cc(Cl)ccc21)Nc1nc2ccc([N+](=O)[O-])cc2s1 | 7.72 | 30.9 (≈ 12.5 µg/mL) | 14.2 | 12.5 | 7.72 | 48.6 | – | – |
| O=C(Cn1c(=O)oc2cc(Cl)ccc21)NCc1ccco1 | 20.4 | 40.8 (≈ 12.5 µg/mL) | 50.3 | 27.8 | 10.2 | 47.5 | – | – |
| O=C(Cn1c(=O)oc2ccccc21)NCc1ccco1 | 22.9 | 22.9 (≈ 6.25 µg/mL) | 33.8 | 32.8 | 22.9 | 30.1 | – | – |
| O=C(Cn1c(=O)oc2cc(Cl)ccc21)NCc1ccccn1 | 4.91 | 39.3 (≈ 12.5 µg/mL) | 40 | 36.1 | 4.91 | 43.1 | – | – |
| O=C(Cn1c(=O)oc2cc(Cl)ccc21)Nc1nc2ccccc2s1 | 8.68 | 17.4 (≈ 6.25 µg/mL) | 52.5 | 38.7 | 17.4 | 58.2 | 8.9 | – |
